Reference: PMC6796888 (ACS Omega, 2019)
Converted amounts (≈) assume the structure as drawn.

Key:
P. aeruginosa = assay: Synergistic assay with ciprofloxacin; format: cell-based; conditions: P. aeruginosa; 4l combined with CIP
S. typhimurium = assay: Synergistic assay with ciprofloxacin; format: cell-based, Salmonella typhimurium
E. faecalis = assay: Synergistic assay with ciprofloxacin; format: cell-based, Enterococcus faecalis
S. pneumoniae = assay: Synergistic assay with ciprofloxacin; format: cell-based, Streptococcus pneumoniae
E. coli = assay: Synergistic assay with ciprofloxacin; format: cell-based, Escherichia coli; conditions: E. coli; 4l combined with CIP
E. faecalis MTCC 439 = assay: In vitro screening, % growth inhibition at 250 μg/mL; format: cell-based, Enterococcus faecalis; conditions: Enterococcus faecalis, MTCC439, 24 h, read-out: % inhibition at 250 μg/mL
Procedure, shortened: (§1)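 Test compounds dissolved in DMSO and diluted in test medium. Mid-log cultures diluted in nutrient broth to McFarland standard and treated with 250 μg/mL in 96-well plates, 37 °C, 160 rpm, 24 h. Growth read as OD at 580 nm; % inhibition calculated from absorbance against untreated growth. Run twice on different occasions.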

P. auroginosa MTCC 2453 [1] = assay: as above; format: cell-based, Pseudomonas auroginosa; conditions: for inhibition at 250 µg/mL: Pseudomonas, MTCC2453, 24 h, read-out: % inhibition at 250 μg/mL
Procedure, shortened: as §1

S. pneumoniae MTCC 655 = assay: as above; format: cell-based, Streptococcus pneumoniae; conditions: Streptococcus pneumoniae, MTCC655, 24 h, read-out: % inhibition at 250 μg/mL
Procedure, shortened: as §1

E. coli ATCC 25922 = assay: as above; format: cell-based, Escherichia coli; conditions: Escherichia coli, ATCC25922, 24 h, read-out: % inhibition at 250 μg/mL
Procedure, shortened: as §1

P. auroginosa MTCC 2453 [2] = assay: MIC by broth microdilution; format: cell-based, Pseudomonas auroginosa; conditions: Pseudomonas, MTCC2453

## O=C(O)c1cn(C2CC2)c2cc(N3CCNCC3)c(F)cc2c1=O [CIP, ciprofloxacin, reference compound]
P. aeruginosa
  MIC in combination: 0.5 µg/mL
S. typhimurium; S. typhimurium, 4l combined with CIP
  MIC in combination: 0.25 µg/mL
S. typhimurium; Salmonella enterica, TYPHIMURIUM, read-out: MIC alone
  MIC: 0.25 µg/mL
E. faecalis; E. faecalis, 4l combined with CIP
  MIC in combination: 0.0625 µg/mL
E. faecalis; Enterococcus faecalis, read-out: MIC alone
  MIC: 0.25 µg/mL
S. pneumoniae; S. pneumoniae, 4l combined with CIP
  MIC in combination: 0.0625 µg/mL
S. pneumoniae; Streptococcus pneumoniae, read-out: MIC alone
  MIC: 0.25 µg/mL
E. coli
  MIC in combination: 0.125 µg/mL

## CNC1=C([N+](=O)[O-])C2(C(=O)Nc3ccccc32)C2=C(CC(C)(C)CC2=O)O1 (stereo not shown) [Compound 4a, 7,7-Dimethyl-2-(methylamino)-3-nitro-7,8-dihydrospiro[chromene-4,3′-indoline]-2′,5(6 H)-dione]
E. faecalis MTCC 439
  inhibition at 250 µg/mL: 41.5%
P. auroginosa MTCC 2453 [1]
  inhibition at 250 µg/mL: 37.3%
S. pneumoniae MTCC 655
  inhibition at 250 µg/mL: 29.7%
E. coli ATCC 25922
  inhibition at 250 µg/mL: 43.2%

## CNC1=C([N+](=O)[O-])C2(C(=O)Nc3ccc(Cl)cc32)C2=C(CC(C)(C)CC2=O)O1 (stereo not shown) [Compound 4b]
E. faecalis MTCC 439
  inhibition at 250 µg/mL: 31.9%
P. auroginosa MTCC 2453 [1]
  inhibition at 250 µg/mL: 18%
S. pneumoniae MTCC 655
  inhibition at 250 µg/mL: 21.3%
E. coli ATCC 25922
  inhibition at 250 µg/mL: 43.2%

## CNC1=C([N+](=O)[O-])C2(C(=O)Nc3ccc(Br)cc32)C2=C(CC(C)(C)CC2=O)O1 (stereo not shown) [Compound 4c]
E. faecalis MTCC 439
  inhibition at 250 µg/mL: 38.1%
P. auroginosa MTCC 2453 [1]; P. auroginosa MTCC 2453, 250 μg/mL, 24 h
  % inhibition at 250 μg/mL: complete growth inhibition
P. auroginosa MTCC 2453 [1]
  inhibition at 250 µg/mL: 100%
S. pneumoniae MTCC 655
  inhibition at 250 µg/mL: 21.5%
E. coli ATCC 25922
  inhibition at 250 µg/mL: 40.7%
P. auroginosa MTCC 2453 [2]
  MIC: 250 µg/mL (≈ 558 µM)
